Screening data (PubChem BioAssay)
TNAP inh noacc – TNAP (human) inhibition, acceptor-free conditions; hit rate 0.26% among 200,000; purified TNAP, CDP-star luminescence, 30 min; P05186; inhibition, % at 20 µM; AID 1012;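 active = tissue-nonspecific alkaline phosphatase inhibition above about 50% at 20 µM in the single-dose screen, limit read from the data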;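 note: 0% = DMSO negative control and 100% = EDTA positive control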
Target sequence (P05186 whole entry, looked up): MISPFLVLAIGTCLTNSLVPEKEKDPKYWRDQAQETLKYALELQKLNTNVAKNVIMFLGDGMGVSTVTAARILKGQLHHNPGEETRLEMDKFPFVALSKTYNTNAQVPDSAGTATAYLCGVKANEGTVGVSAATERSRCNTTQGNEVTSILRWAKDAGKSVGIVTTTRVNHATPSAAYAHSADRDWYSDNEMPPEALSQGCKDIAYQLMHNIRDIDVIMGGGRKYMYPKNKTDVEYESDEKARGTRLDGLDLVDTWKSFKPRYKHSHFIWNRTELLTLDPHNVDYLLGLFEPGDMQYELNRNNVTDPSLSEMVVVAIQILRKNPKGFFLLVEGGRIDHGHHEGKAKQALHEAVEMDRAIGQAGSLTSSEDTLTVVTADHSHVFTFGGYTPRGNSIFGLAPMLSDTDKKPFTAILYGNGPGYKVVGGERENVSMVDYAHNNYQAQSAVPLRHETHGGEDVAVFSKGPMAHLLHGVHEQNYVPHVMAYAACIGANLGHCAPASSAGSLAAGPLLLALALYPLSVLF
HCT116 PTEN-null – PTEN-deleted cell growth suppression. HCT116 PTEN-null viability, CellTiter-Glo, 60 h; stronger effect = lower value. viability, % at 10 µM. hit rate 1.2% among 140,000. AID 827;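 active = viability at or below a set limit, 4 SD under the median of all tested compounds, cut at about 3.7% in these data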;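 note: PTEN knockout HCT116 line with beta catenin targeted HCT116 as companion control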
TNAP inh hiacc – TNAP (human) inhibition, high acceptor; P05186; purified TNAP, CDP-star luminescence, 1 M DEA; inhibition, % at 20 µM; hit rate 0.03% among 200,000; AID 1135;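 active = over 50% inhibition of tissue-nonspecific alkaline phosphatase at 20 µM in the single-dose screen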;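 note: plate controls were DMSO wells for no effect and EDTA-quenched wells as full inhibition for full effect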
TNAP act hiacc – increases human TNAP activity under high phosphate acceptor concentration | purified TNAP, CDP-star luminescence, 1 M DEA, 30 min; stronger effect = higher value; 0 = EDTA background, 1 = DMSO-only activity | activation factor at 20 µM | 200,000 tested, under 10 active | AID 1136;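 active = activation factor at least 2 at 20 µM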
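system = human TNAP | amount = enzyme diluted 1/800 final | reagent = 100 µM CDP-star substrate | signal = luminescent substrate turnover signal | dosing = one dose, 20 µM | benchmarks = EDTA negative control, DMSO positive control | measure = activation factor | timing = 30 min reaction, room temperature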
bCat KO growth – beta-catenin-lacking colon tumor cell growth suppression; HCT116 beta-catenin knockout viability, CellTiter-Glo, 60 h; stronger effect = lower value; viability, % at 10 µM; hit rate 1.5% among 140,000; AID 818;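 active = viability at or under a set limit, the compound median less 4 SD, cut at about 6% in these data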;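 note: 0% = Hyamine 1622 control at 20 µM and 100% = untreated cell control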
Lmaj promast – inhibitors of Leishmania major promastigote growth. inhibition, % at 10 µM. AID 1063. hit rate 9% among 200,000. Leishmania major promastigotes, resazurin fluorescence viability; in the data active = inhibition above about 50%;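 note: promastigotes grown with compound for 44 hours at 28 °C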
* hit, by the source's call. Hits are enriched below; roughly 9.6% of the tested compounds scored in any of these assays.

What do the screens show for `C=CCc1ccc(OCCCOc2ccc(C(=O)O)cc2)c(OC)c1`?
TNAP inh noacc: -8.5; TNAP inh hiacc: -9.0; TNAP act hiacc: 1.1; Lmaj promast: 4.7

Results for CCOC(=O)c1c(C)oc2c1c(C(c1ccncc1)N1CCOCC1)c(O)c1ccccc12 (stereo unspecified) ?
TNAP inh noacc: -7.6; HCT116 PTEN-null: 16.6; TNAP inh hiacc: -0.5; TNAP act hiacc: 1; bCat KO growth: 9.2; Lmaj promast: 72.7*

How did COc1cc(CN2CCN(Cc3ccc([N+](=O)[O-])cc3)CC2)c([N+](=O)[O-])cc1OC do in these assays?
TNAP inh noacc: -7.4; TNAP inh hiacc: -4.3; TNAP act hiacc: 1; Lmaj promast: 67.7*

What do the screens show for `CC1CC(C)CN(Cc2nc(N)nc(Nc3ccccc3)n2)C1` (stereo unspecified)?
TNAP inh noacc: -1.4; HCT116 PTEN-null: 86.4; TNAP inh hiacc: -0.4; TNAP act hiacc: 1; bCat KO growth: 80.6; Lmaj promast: 9.8

How did C#CCOCCOCCOCCNc1nc(N2CCN(C(=O)C([C@@H](C)CC)n3cc(C(N)Cc4ccc(O)cc4)nn3)CC2)nc(N2CCN(C(=O)[C@H](CCC(=O)O)n3cc(C(N)CO)nn3)CC2)n1 (stereo partly specified) do in these assays?
TNAP inh noacc: -10.3; TNAP inh hiacc: -8.2; TNAP act hiacc: 1.1; Lmaj promast: -4.8

What do the screens show for `NC(=O)c1cccnc1Oc1cccc(Cl)c1`?
TNAP inh noacc: -7.4; HCT116 PTEN-null: 101.9; TNAP inh hiacc: 1.9; TNAP act hiacc: 1; bCat KO growth: 92.5; Lmaj promast: -5.7

Results for COc1ccc(OC)c(NC(=O)NNC(=O)CCCOc2ccc(Cl)cc2C)c1 ?
TNAP inh noacc: -7.8; TNAP inh hiacc: -6.6; TNAP act hiacc: 1.1; Lmaj promast: -4.5

What do the screens show for `COc1ccc(NS(=O)(=O)c2cccc(NC(=O)NC3CCCCC3)c2)cc1`?
TNAP inh noacc: -5.2; HCT116 PTEN-null: 70.3; TNAP inh hiacc: 3.7; TNAP act hiacc: 1; bCat KO growth: 61.8; Lmaj promast: 98.6*

How did CC1=C(C(N)=O)C(c2cccs2)n2nc(-c3cccc(C)c3)nc2N1 (stereo unspecified) do in these assays?
HCT116 PTEN-null: 80.6; bCat KO growth: 97.5; Lmaj promast: -0.6

What do the screens show for `COC(=O)C1CC(=O)c2ccsc2C1` (stereo unspecified)?
TNAP inh noacc: -4.0; HCT116 PTEN-null: 94.7; TNAP inh hiacc: -3.3; TNAP act hiacc: 1; bCat KO growth: 100.5; Lmaj promast: -8.0

How did COc1cccc(C(=O)N2CCN(C(=O)c3cccc(F)c3)CC2)c1 do in these assays?
TNAP inh noacc: -8.4; HCT116 PTEN-null: 101.9; TNAP inh hiacc: 0.5; TNAP act hiacc: 1; bCat KO growth: 99.6; Lmaj promast: -7.2

How did COc1cc(Cl)cc(C(=O)O)c1OCC(=O)O do in these assays?
TNAP inh noacc: 0.2; TNAP inh hiacc: -0.8; TNAP act hiacc: 1; Lmaj promast: 2.9

What do the screens show for `COc1cc(/C=C2\CC/C(=C\c3cc(OC)c(OC)c(OC)c3)C2=O)cc(OC)c1OC`?
TNAP inh noacc: 1.7; HCT116 PTEN-null: 72.7; TNAP inh hiacc: -0.1; TNAP act hiacc: 1; bCat KO growth: 65.0; Lmaj promast: 96.0*

Results for CC1(C(=O)Oc2ccccc2)Cc2ccccc2C(=O)O1 (stereo unspecified) ?
TNAP inh noacc: -3.6; TNAP inh hiacc: 4.8; TNAP act hiacc: 1; Lmaj promast: 4.3

Results for CS(=O)(=O)N1CCN(c2ccccc2NC(=O)c2ccc(-c3ccc(Br)cc3)o2)CC1 ?
TNAP inh noacc: -3.3; HCT116 PTEN-null: 74.4; TNAP inh hiacc: -0.6; TNAP act hiacc: 1; bCat KO growth: 77.2; Lmaj promast: 52.9*

How did COc1ccc(C(=O)/C=C/c2ccc(OC)c(O)c2)c(F)c1 do in these assays?
TNAP inh noacc: 13.9; HCT116 PTEN-null: 5.7; TNAP inh hiacc: 14.8; TNAP act hiacc: 0.9; bCat KO growth: 5.6*; Lmaj promast: 82.1*

What do the screens show for `COC(=O)c1c(-c2ccccc2)csc1NC1=NS(=O)(=O)c2ccccc21`?
TNAP inh noacc: -18.9; HCT116 PTEN-null: 80.5; TNAP inh hiacc: -2.5; TNAP act hiacc: 1; bCat KO growth: 76.9; Lmaj promast: 89.3*

What do the screens show for `COc1ccc(NC(=O)CN2CCN(Cc3ccc4c(c3)OCO4)CC2)cc1OC`?
TNAP inh noacc: -10.8; HCT116 PTEN-null: 96.0; TNAP inh hiacc: -4.7; TNAP act hiacc: 1; bCat KO growth: 89.4; Lmaj promast: 71.1*
